Assay results reported in ChEMBL document CHEMBL5247578, “Effective synthesis of benzimidazoles-imidazo[1,2-a]pyrazine conjugates: A comparative study of mono-and bis-benzimidazoles for antitumor activity” (Eur J Med Chem, 2019).

Experiments:
[1] = n-Octanol/phosphate buffer partition coefficient, logP of the compound at pH 7.4 incubated for 85 mins by shake-flask method; assay type: physicochemical
Method in brief: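 Octanol–water partition by shake-flask: n-octanol with 0.15 M phosphate buffer pH 7.4 at 10:1 volumes. Buffer-phase absorbance read before mixing, then shaken 50 min and centrifuged at 2500 rpm for 35 min. Buffer absorbance read again; P = (Ai−Af)/Af × Vw/Vo.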

MDA-MB-468 = experiment: Antiproliferative activity against human MDA-MB-468 cells assessed as cell growth inhibition at 10 uM incubated for 48 hrs by sulforhodamine B assay relative to control; assay type: functional
Method in brief: (§1)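 NCI-60 single-dose screen at 10^-5 M. Cells grown in RPMI 1640 with 5% FBS and 2 mM L-glutamine, plated at 5,000–40,000 cells/well, and preincubated 24 h. Drug (DMSO stock) added and incubated 48 h at 37 °C, 5% CO2. Adherent cells fixed with cold TCA, stained with 0.4% SRB in 1% acetic acid, dye solubilized in 10 mM trizma base, A515 read. Percent growth taken against time-zero and untreated control.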

Hs-578T = experiment: Antiproliferative activity against human Hs-578T cells assessed as cell growth inhibition at 10 uM incubated for 48 hrs by sulforhodamine B assay relative to control; assay type: functional; method in brief: as §1
MCF7 = experiment: Antiproliferative activity against human MCF7 cells assessed as cell growth inhibition at 10 uM incubated for 48 hrs by sulforhodamine B assay relative to control; assay type: functional; method in brief: as §1
PC-3 = experiment: Antiproliferative activity against human PC-3 cells assessed as cell growth inhibition at 10 uM incubated for 48 hrs by sulforhodamine B assay relative to control; assay type: functional; method in brief: as §1
UO-31 = experiment: Antiproliferative activity against human UO-31 cells assessed as cell growth inhibition at 10 uM incubated for 48 hrs by sulforhodamine B assay relative to control; assay type: functional; method in brief: as §1
SN12C = experiment: Antiproliferative activity against human SN12C cells assessed as cell growth inhibition at 10 uM incubated for 48 hrs by sulforhodamine B assay relative to control; assay type: functional; method in brief: as §1
RXF 393 = experiment: Antiproliferative activity against human RXF 393 cells assessed as cell growth inhibition at 10 uM incubated for 48 hrs by sulforhodamine B assay relative to control; assay type: functional; method in brief: as §1
ACHN = experiment: Antiproliferative activity against human ACHN cells assessed as cell growth inhibition at 10 uM incubated for 48 hrs by sulforhodamine B assay relative to control; assay type: functional
Method in brief: (§2)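 Single-dose NCI-60 prescreen at 10^-5 M. Cells in RPMI 1640 with 5% FBS and 2 mM L-glutamine, seeded 5,000–40,000 cells/well with 24 h preincubation, then drug exposure for 48 h at 37 °C under 5% CO2. Growth read by SRB staining of TCA-fixed cells at 515 nm against time-zero and untreated controls. Negative growth values denote cell kill.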

786-0 = experiment: Antiproliferative activity against human 786-0 cells assessed as cell growth inhibition at 10 uM incubated for 48 hrs by sulforhodamine B assay relative to control; assay type: functional; method in brief: as §2
NCI/ADR-RES = experiment: Antiproliferative activity against human NCI/ADR-RES cells assessed as cell growth inhibition at 10 uM incubated for 48 hrs by sulforhodamine B assay relative to control; assay type: functional; method in brief: as §1
OVCAR-3 = experiment: Antiproliferative activity against human OVCAR-3 cells assessed as cell growth inhibition at 10 uM incubated for 48 hrs by sulforhodamine B assay relative to control; assay type: functional; method in brief: as §1
UACC-62 = experiment: Antiproliferative activity against human UACC-62 cells assessed as cell growth inhibition at 10 uM incubated for 48 hrs by sulforhodamine B assay relative to control; assay type: functional; method in brief: as §1
SK-MEL-5 = experiment: Antiproliferative activity against human SK-MEL-5 cells assessed as cell growth inhibition at 10 uM incubated for 48 hrs by sulforhodamine B assay relative to control; assay type: functional; method in brief: as §1
SK-MEL-2 = experiment: Antiproliferative activity against human SK-MEL-2 cells assessed as cell growth inhibition at 10 uM incubated for 48 hrs by sulforhodamine B assay relative to control; assay type: functional; method in brief: as §1
MDA-MB-435 = experiment: Antiproliferative activity against human MDA-MB-435 cells assessed as cell growth inhibition at 10 uM incubated for 48 hrs by sulforhodamine B assay relative to control; assay type: functional; method in brief: as §1
M14 = experiment: Antiproliferative activity against human M14 cells assessed as cell growth inhibition at 10 uM incubated for 48 hrs by sulforhodamine B assay relative to control; assay type: functional; method in brief: as §1
LOX IMVI = experiment: Antiproliferative activity against human LOX IMVI cells assessed as cell growth inhibition at 10 uM incubated for 48 hrs by sulforhodamine B assay relative to control; assay type: functional; method in brief: as §1
U-251 = experiment: Antiproliferative activity against human U-251 cells assessed as cell growth inhibition at 10 uM incubated for 48 hrs by sulforhodamine B assay relative to control; assay type: functional; method in brief: as §1
SF-295 = experiment: Antiproliferative activity against human SF-295 cells assessed as cell growth inhibition at 10 uM incubated for 48 hrs by sulforhodamine B assay relative to control; assay type: functional; method in brief: as §1
SF-268 = experiment: Antiproliferative activity against human SF-268 cells assessed as cell growth inhibition at 10 uM incubated for 48 hrs by sulforhodamine B assay relative to control; assay type: functional; method in brief: as §1
SW-620 = experiment: Antiproliferative activity against human SW620 cells assessed as cell growth inhibition at 10 uM incubated for 48 hrs by sulforhodamine B assay relative to control; assay type: functional; method in brief: as §1
KM12 = experiment: Antiproliferative activity against human KM12 cells assessed as cell growth inhibition at 10 uM incubated for 48 hrs by sulforhodamine B assay relative to control; assay type: functional; method in brief: as §1
HT-29 = experiment: Antiproliferative activity against human HT-29 cells assessed as cell growth inhibition at 10 uM incubated for 48 hrs by sulforhodamine B assay relative to control; assay type: functional; method in brief: as §1
NCI-H522 = experiment: Antiproliferative activity against human NCI-H522 cells assessed as cell growth inhibition at 10 uM incubated for 48 hrs by sulforhodamine B assay relative to control; assay type: functional; method in brief: as §1
NCI-H460 = experiment: Antiproliferative activity against human NCI-H460 cells assessed as cell growth inhibition at 10 uM incubated for 48 hrs by sulforhodamine B assay relative to control; assay type: functional; method in brief: as §1
NCI-H23 = experiment: Antiproliferative activity against human NCI-H23 cells assessed as cell growth inhibition at 10 uM incubated for 48 hrs by sulforhodamine B assay relative to control; assay type: functional; method in brief: as §1
NCI-H226 = experiment: Antiproliferative activity against human NCI-H226 cells assessed as cell growth inhibition at 10 uM incubated for 48 hrs by sulforhodamine B assay relative to control; assay type: functional; method in brief: as §1
HOP-92 = experiment: Antiproliferative activity against human HOP-92 cells assessed as cell growth inhibition at 10 uM incubated for 48 hrs by sulforhodamine B assay relative to control; assay type: functional
Method in brief: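 NCI-60 one-dose prescreen at 10^-5 M. Cells grown in RPMI 1640 with 5% FBS and 2 mM glutamine, preincubated 24 h, then exposed 48 h at 37 °C. Adherent lines TCA-fixed, SRB-stained, A515 read. Growth percent relative to time-zero and control; negative values mean cell kill.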

SR = experiment: Antiproliferative activity against human SR cells assessed as cell growth inhibition at 10 uM incubated for 48 hrs by sulforhodamine B assay relative to control; assay type: functional; method in brief: as §1
CCRF-CEM = experiment: Antiproliferative activity against human CCRF-CEM cells assessed as cell growth inhibition at 10 uM incubated for 48 hrs by sulforhodamine B assay relative to control; assay type: functional; method in brief: as §2

SMILES	logD at 1.417 h [1]	inhibition at 10 µM (Hs-578T) [%]	inhibition at 10 µM (MCF7) [%]	inhibition at 10 µM (PC-3) [%]	inhibition at 10 µM (UO-31) [%]	inhibition at 10 µM (SN12C) [%]	inhibition at 10 µM (RXF 393) [%]	inhibition at 10 µM (ACHN) [%]	inhibition at 10 µM (786-0) [%]	inhibition at 10 µM (NCI/ADR-RES) [%]	inhibition at 10 µM (OVCAR-3) [%]	inhibition at 10 µM (UACC-62) [%]	inhibition at 10 µM (SK-MEL-5) [%]	inhibition at 10 µM (SK-MEL-2) [%]	inhibition at 10 µM (M14) [%]	inhibition at 10 µM (LOX IMVI) [%]	inhibition at 10 µM (U-251) [%]	inhibition at 10 µM (SF-295) [%]	inhibition at 10 µM (SF-268) [%]	inhibition at 10 µM (SW-620) [%]	other results
Brc1ccc(-c2cn3ccnc3c(-c3ccc4ncn(C5CCCCC5)c4c3)n2)cc1	1.73	24.5	46.4	42.4	42.9	18.4	34	21.4	18	30.5	26.3	46.9	23.6	24.1	26.9	30.7	23.7	41.3	15.5	21.9	inhibition at 10 µM (MDA-MB-468): 33.7%; inhibition at 10 µM (MDA-MB-435): 58.4%; inhibition at 10 µM (KM12): 23.3%; inhibition at 10 µM (HT-29): 20.9%; inhibition at 10 µM (NCI-H522): 35.5%; inhibition at 10 µM (NCI-H460): 13.2%; inhibition at 10 µM (NCI-H23): 8.38%; inhibition at 10 µM (NCI-H226): 23.3%; inhibition at 10 µM (HOP-92): 34.1%; inhibition at 10 µM (SR): 60.6%
Fc1ccccc1-c1cn2ccnc2c(-c2ccc3ncn(C4CCCCC4)c3c2)n1	1.95	5.26	11.2	32.6	22.9	10.1	12.3	13.2	2.94	4.51	0.17	38.2	6.5	10.5	2.92	5.77	11.4	10.4	6.04	9.53	inhibition at 10 µM (MDA-MB-468): 27.6%; inhibition at 10 µM (KM12): 2.45%; inhibition at 10 µM (HT-29): 7.26%; inhibition at 10 µM (NCI-H522): 17.8%; inhibition at 10 µM (NCI-H460): 8.1%; inhibition at 10 µM (NCI-H23): 4.16%; inhibition at 10 µM (NCI-H226): 28.6%; inhibition at 10 µM (HOP-92): 37%; inhibition at 10 µM (SR): 16.3%; inhibition at 10 µM (CCRF-CEM): 22.5%
O=Cc1ccc(-c2cn3ccnc3c(-c3ccc4ncn(Cc5ccccc5)c4c3)n2)cc1	1.88	45.5	47.8	19	82.2	20.7	25	11.6	46.7	37.4	23.7	37.1	56.5	27.8	23	46.9	32	23.1	27.1	4.21	inhibition at 10 µM (MDA-MB-435): 13%; inhibition at 10 µM (KM12): 3.69%; inhibition at 10 µM (HT-29): 17.5%; inhibition at 10 µM (NCI-H522): 25.2%; inhibition at 10 µM (NCI-H460): 37.8%; inhibition at 10 µM (NCI-H23): 54.5%; inhibition at 10 µM (NCI-H226): 0.53%; inhibition at 10 µM (HOP-92): 43%; inhibition at 10 µM (SR): 47.5%; inhibition at 10 µM (CCRF-CEM): 77.9%
O=Cc1ccc(-c2cn3ccnc3c(-c3ccc4ncn(C5CCCCC5)c4c3)n2)cc1	1.5	45.5	47.8	19	82.2	20.7	25	11.6	46.7	37.4	23.7	37.1	56.5	27.8	23	46.9	32	23.1	27.1	4.21	inhibition at 10 µM (MDA-MB-435): 13%; inhibition at 10 µM (KM12): 3.69%; inhibition at 10 µM (HT-29): 17.5%; inhibition at 10 µM (NCI-H522): 25.2%; inhibition at 10 µM (NCI-H460): 37.8%; inhibition at 10 µM (NCI-H23): 54.5%; inhibition at 10 µM (NCI-H226): 0.53%; inhibition at 10 µM (HOP-92): 43%; inhibition at 10 µM (SR): 47.5%; inhibition at 10 µM (CCRF-CEM): 77.9%
Fc1ccc(-c2cn3ccnc3c(-c3ccc4ncn(C5CCCCC5)c4c3)n2)cc1	2.01	17.6	9.17	53.6	37.8	3.97	24.4	9.02	11.2	0.69	7.88	31	7.36	9.82	2.98	3.5	7.94	7.93	10.7	8.38	inhibition at 10 µM (MDA-MB-468): 19.5%; inhibition at 10 µM (MDA-MB-435): 1.78%; inhibition at 10 µM (KM12): 3.49%; inhibition at 10 µM (NCI-H522): 15.5%; inhibition at 10 µM (NCI-H460): 6.12%; inhibition at 10 µM (NCI-H23): 2.36%; inhibition at 10 µM (NCI-H226): 23.3%; inhibition at 10 µM (HOP-92): 35.2%; inhibition at 10 µM (SR): 20.4%; inhibition at 10 µM (CCRF-CEM): 33.4%
c1cn2cc(-c3ccc4ncn(C5CCCCC5)c4c3)nc(-c3ccc4ncn(C5CCCCC5)c4c3)c2n1	1.19	43.3	45	64.2	68.8	42.7	16.8	45.1	34.3	48.8	40.4	51.9	55.7	31.7	40.6	67	69	44	41.7	35.6	inhibition at 10 µM (MDA-MB-468): 31.4%; inhibition at 10 µM (MDA-MB-435): 60.2%; inhibition at 10 µM (KM12): 63.5%; inhibition at 10 µM (HT-29): 71.9%; inhibition at 10 µM (NCI-H522): 49.4%; inhibition at 10 µM (NCI-H460): 53%; inhibition at 10 µM (NCI-H23): 28.2%; inhibition at 10 µM (NCI-H226): 46.7%; inhibition at 10 µM (SR): 71.8%; inhibition at 10 µM (CCRF-CEM): 78.5%
